# Experimental data: PubChem BioAssay AID540295 (The Scripps Research Institute Molecular Screening Center, 2011)
# About 1,700 (0.47%) of roughly 360,000 compounds were called active. The sample holds actives, similar compounds and a random draw of the others, so the mix is not that of the screen. A number with no mark means an inactive call.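 Rule for the calls: active = inhibition above its plate's cutoff, the mean of tested wells on that plate plus 3 SD (cut at about 29% in these data); inactive = the rest.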
# Biological target: Melanocortin receptor 4 (Homo sapiens) (UniProt P32245)
# Sequence (P32245 whole entry, looked up): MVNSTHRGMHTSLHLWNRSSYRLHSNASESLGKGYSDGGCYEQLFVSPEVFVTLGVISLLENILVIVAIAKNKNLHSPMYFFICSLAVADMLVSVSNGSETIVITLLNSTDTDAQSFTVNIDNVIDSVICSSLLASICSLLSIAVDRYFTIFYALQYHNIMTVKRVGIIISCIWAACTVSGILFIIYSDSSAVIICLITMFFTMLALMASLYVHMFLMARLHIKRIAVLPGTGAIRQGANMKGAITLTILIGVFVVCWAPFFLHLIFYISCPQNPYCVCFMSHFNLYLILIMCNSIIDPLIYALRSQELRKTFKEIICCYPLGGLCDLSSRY
# Experiment: MC4R antagonists of cAMP signaling, primary screen, cell-based, TR-FRET, antagonist arm of biased-ligand search (AID 540295);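 note: 0% = Melanotan II alone and 100% = Melanotan II plus saturating MCL0020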
# Conditions: MC4R-expressing cells, MTII-stimulated cAMP, LANCE TR-FRET; at 6.5 µM; hits give high values
# Outline: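 System: U2OS cells stably expressing human melanocortin 4 receptor (MC4R). Reagent: Melanotan II challenge after compound preincubation. Doses: 6.5 µM. Times: 30-min compound, 1-h challenge, 1-h detection, room temperature. Measured by: TR-FRET with Eu-cAMP and labeled anti-cAMP, 671 nm. Replicates: singlicate.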
row,Compound,inhibition
1,CCCCCCCC(=O)OC(CN1CCCCCC1)CN1CCCC1=O (centres undefined),3.62%
2,Cc1ccc(S(=O)(=O)CCC(=O)OCC(=O)N(C)Cc2ccccc2)cc1,33.6% (active)
3,CC(CC(=O)C1C(C)C=CCC1(C)C)NNC(N)=O (centres undefined),0.06%
4,O=C1NC(c2ccccc2)CCC1(Cl)Cl (centres undefined),3.93%
5,Cc1cccc(-c2cnc(C(O)c3ccc4ccccc4c3)[nH]2)c1 (centres undefined),5.06%
6,O=C(COC(=O)CSc1ccccc1)Nc1ccc(F)cc1F,9.52%
7,CC(=O)N1CCN(S(=O)(=O)c2c(F)cc(F)c(Cl)c2F)CC1,32.7% (active)
8,COc1ccc2oc(=O)cc(CN3CCOCC3)c2c1,5.75%
9,COc1cc(OC)cc(-c2sc3ccc(OC)cc3c2-c2ccc3cc[nH]c3c2)c1,13%
10,C=CCn1c(=S)[nH]c2scc(-c3ccco3)c2c1=O,29.6% (active)
11,NC(=O)CSc1nnc(NC(=O)c2ccc(Br)o2)s1,-2.81%
12,Cc1csc(CN(C)C(=O)CC2C(=O)NCCN2CC(C)(C)C)n1 (centres undefined),4.33%
13,COC(=O)COc1ccc(C2NC(=O)NC(C)=C2C(=O)NCc2ccccc2)cc1OC (centres undefined),21.9%
14,CCOC(=O)c1c(NC(=O)CCl)sc(C(=O)N(CC)CC)c1C,32.6% (active)
15,O=C(c1ccc(Cl)c(S(=O)(=O)N2CCCCCC2)c1)N1CCN(c2ccc(O)cc2)CC1,-1.58%
16,COc1ccc(-c2ccc(CCC(=O)O)n2-c2ccc(O)cc2)cc1,1%
17,CCOC(=O)CSc1nc(N2CCOCC2)c2c(c1C#N)CC(C(C)C)OC2 (centres undefined),28.7% (active)
18,Cc1ccc(S(=O)(=O)NC(C(=O)N2CCOCCOCCOCCOCC2)c2ccccc2)cc1 (centres undefined),-0.07%
19,Cc1ccc(OCC(=O)Nc2ccc(NC(=O)c3cccs3)cc2)c(C)c1,29.7% (active)
20,O=C1c2ccccc2S(=O)(=O)c2cc(N3CCN(c4ccccn4)CC3)ccc21,11.1%
21,CCCCCOC(=O)C1=C(C)Nc2nnnn2C1c1ccc(OC)c(OC)c1OC (centres undefined),12.4%
22,NC1=NC(=O)C(Cc2cccc(Cl)c2)S1 (centres undefined),6.88%
23,O=C(Nc1cc(C(F)(F)F)ccc1Cl)c1cc2nc3c(c(C(F)(F)F)n2n1)CCCC3,2.12%

row,Compound,inhibition
1,NC1=NC(=O)S/C1=C\c1ccc(O)cc1,-45.1%
2,FC(F)Oc1ccccc1NC(=S)Nc1cccc(Cl)c1Cl,0.43%
3,COc1ccc2c(c1)C(=O)Nc1cc(Cl)ccc1N2,-3.19%
4,O=C1c2ccccc2C(=O)N1CCc1nn[nH]n1,14.6%
5,CN(CC(=O)NCCc1ccccn1)S(=O)(=O)c1ccc(Cl)cc1,30.3% (active)
6,Cc1ccc(S(=O)(=O)N(CC(=O)N/N=C/c2ccc(F)cc2)c2cccc3cccnc23)cc1,15.1%
7,COc1ccccc1CC(=O)Nc1ccc(F)cc1F,28.9% (active)
8,Cc1ccc(C)c(NC2=NCC(=O)N2c2ccc3c(c2)OCCO3)c1,-2.27%
9,CC(OC(=O)C1CC(=O)N(Cc2ccccc2)C1)C(=O)Nc1ccccc1[N+](=O)[O-] (centres undefined),-5.04%
10,CCOc1ccc(S(=O)(=O)NCc2ccc3c(c2)OCO3)cc1C,3.78%
11,CC/C(Cc1ccccc1)=N/NC(=O)CCn1nnc2ccccc21,9.16%
12,CC(C(=O)O)n1cnc2sc3c(c2c1=O)CCCC3 (centres undefined),-7.65%
13,CC(C)Oc1ccc(/C=C(\NC(=O)/C=C/c2ccco2)C(=O)NCCc2nc3ccccc3[nH]2)cc1,28.9% (active)
14,COc1ccc(/C=C(\C#N)C(=O)NCCCn2ccnc2)cc1,6.52%
15,Cc1cc(-c2csc(N)n2)c(C)n1-c1ccccc1,4%
16,O=C(CCCOc1ccccc1)NCc1ccco1,2.67%
17,Cc1ccc(S(=O)(=O)CCC(=O)OCC(=O)N(C)C2CCS(=O)(=O)C2)cc1 (centres undefined),0.56%
18,CCCCn1nc(C(=O)N2CCc3ccccc32)c2ccccc2c1=O,9.32%
19,CCOC(=O)N1CCN(Cc2nnc(-c3ccccc3Cl)o2)CC1,2.09%
20,COc1ccc(C(=O)OCC(=O)NCC2CCCO2)cc1[N+](=O)[O-] (centres undefined),1.35%
21,CCCc1nc2oc3c(OCC)ncnc3c2c2c1COC(C)(C)C2,2.51%
22,O=C(CSc1nc2ccccc2c(=O)[nH]1)Nc1nc(-c2ccc(Br)cc2)cs1,10%
23,Cc1ccc(Nc2cc(C)nc3c(C)ccc([N+](=O)[O-])c23)cc1,-5.69%

row,Compound,inhibition
1,Cn1c(SCc2c(F)cccc2Cl)nnc1-c1cnccn1,-3.89%
2,COC(=O)c1ccc(CSc2ccc(S(=O)(=O)N3CCCCC3)cn2)cc1,0.99%
3,CCOc1ccc(CCNC(=O)CN2C(=O)NC3(CCc4ccccc43)C2=O)cc1OCC (centres undefined),7.52%
4,N#CC1=C(N)Oc2[nH]c(=S)[nH]c(=O)c2C12C(=O)Nc1ccccc12 (centres undefined),-0.32%
5,Cc1c(CCC(=O)O)c(=O)oc2cc(OCc3ccc(Br)cc3)ccc12,29.8% (active)
6,O=C(CSc1nc(Nc2ccccc2)nc(N2CCOCC2)n1)Nc1cc(Cl)ccc1O,-4.1%
7,Cc1cccc(CS(=O)(=O)c2ncc(Cl)c(C(=O)Nc3ccc(F)cc3)n2)c1,12.4%
8,CC1(C)Cc2ccccc2/C(=C/C(=O)c2ccccc2)N1,-4.86%
9,CN(C)C(=O)c1cccc(-c2cnc3c(NC=O)cc(-c4ccc(F)cc4)cn23)c1,-2.24%
10,COc1ccc2sc(-c3ccc(S(C)(=O)=O)cc3)c(C#Cc3cncn3C)c2c1,12.3%
11,COc1ccc(C(C[N+](=O)[O-])n2nc(C)cc2C)cc1 (centres undefined),46.6% (active)
12,Cn1cccc1C1(C(F)(F)F)NCCNC1=O (centres undefined),1.67%
13,Cc1nnc(SCC(=O)N2CCOCC2)[nH]c1=O,2.07%
14,COc1ccc(CCNC(=O)COC(=O)c2ncc(Cl)c(Cl)c2Cl)cc1OC,14.8%
15,Cc1ccc(NC(=O)C(C)OC(=O)Cc2c[nH]c3ccccc23)cc1S(=O)(=O)N1CCOCC1 (centres undefined),28.7% (active)
16,CCOc1ccc(N(C(=O)c2snc(C(N)=O)c2N)C(C(=O)NCC2CCCO2)c2c[nH]c3ccccc23)cc1 (centres undefined),12.3%
17,O=C(O)C(=Cc1ccc([N+](=O)[O-])cc1)CCc1ccccc1,-2.43%
18,CCCC(C(=O)n1nc(C)cc1C)C(NS(=O)(=O)c1ccc(C)cc1)c1ccccc1 (centres undefined),34.4% (active)
19,COC(=O)c1c(NC(=O)CCN2CCOCC2)sc2c1CCCC2,-12.7%
20,Cc1ccc(S(=O)(=O)N2CCC(C(=O)OCC(=O)N3CC(=O)Nc4ccccc43)CC2)cc1,20.2%
21,CN(CC(=O)NCC(c1ccccc1)N1CCCC1)S(=O)(=O)c1ccc(Cl)cc1 (centres undefined),-2.78%
22,CC(OC(=O)CCCc1c[nH]c2ccccc12)C(=O)Nc1ccc(S(N)(=O)=O)cc1 (centres undefined),-3.17%
23,CCn1c2ccccc2c2cc(NC(=O)COC(=O)c3cc(S(=O)(=O)N4CCCCC4)ccc3Cl)ccc21,-0.18%

row,Compound,inhibition
1,Cc1ccccc1-c1n[nH]c(=S)n1/N=C/c1ccc(-c2ccccc2Br)o1,28.7% (active)
2,COc1ccc2c(c1)c1nc3n(c(=O)c1n2CC(=O)Nc1ccccc1)CCS3,-10.3%
3,COc1cccc(OCC(=O)NCCS(=O)(=O)N2CCN(c3ccccc3)CC2)c1,1.47%
4,CCOCCCNC(=O)c1cc2c(=O)n3ccccc3nc2s1,-4.33%
5,Cc1c(Cl)cccc1NC(=S)NCC(O)c1ccccc1 (centres undefined),3.92%
6,Cc1nnc(N/N=C/C2CC=CCC2)[nH]c1=O (centres undefined),33.9% (active)
7,Cc1ccc(NC(=O)CCCNC(=O)c2ccc(Cl)cc2)cc1S(=O)(=O)N1CCOCC1,-7.04%
8,CCCC/C(C)=N/NC(=O)NC1CCCCC1,6.08%
9,Cc1ccc(S(=O)(=O)Nc2nc(C)cc(-n3nc(C)cc3C)n2)cc1,14.3%
10,CC(C)=C(NC(=O)c1ccco1)C(=O)NCCc1nc2ccccc2[nH]1,2.22%
11,CCOC(=O)CSc1nc(C)c(Oc2ccc(Cl)cc2Cl)c(=O)[nH]1,5.59%
12,CN(C)CCN1CCN(c2cc(-c3cccc(Cl)c3)nc3ccnn23)CC1,3.3%
13,COc1ccc(N2C(=O)CC(N3CCC(C(N)=O)CC3)C2=O)cc1 (centres undefined),5.05%
14,CSc1nnc(NC(=O)c2nc(S(=O)(=O)Cc3ccc(C)cc3)ncc2Cl)s1,44.6% (active)
15,CN(CC(=O)NC1CCCC1)S(=O)(=O)c1cnc[nH]1,-1.7%
16,CC(=O)NC12CC3CC(C1)CC(C(=O)N1CCN(C(=O)c4ccco4)CC1)(C3)C2,-0.56%
17,CCOC(=O)C1=CN(Cc2ccc(Br)cc2)S(=O)(=O)NC1C (centres undefined),1.79%
18,O=C(CN1C(=O)NC2(CCCC2)C1=O)Nc1cc(C(F)(F)F)ccc1N1CCOCC1,2.08%
19,O=C(Cn1nnc2ccccc2c1=O)Nc1cc(C(F)(F)F)ccc1N1CCOCC1,30.3% (active)
20,CC1(C)C(c2cccs2)=[N+]([O-])C2(CCCCC2=O)N1O (centres undefined),29.8% (active)
